High-throughput results as filed in PubChem BioAssay.
This is a sample that favours compounds with a hit; in the whole collection about 1.5% have one here.
PKA-R1A activ = PKA-R1A complex activation | 340,000 compounds, 0.083% hits | P00514+P68181 | PKA-R1A dissociation, Cy5-IP20 fluorescence polarization; scaled: DMSO 0%, 113 µM cGMP 100% | AID 504707 | activation, % at 11.4 µM;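 active means percent activation above the mean of all tested compounds plus 3 SD, cut at about 19% in these data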;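 further: higher means more PKAc released from R1A so a rise in polarization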
S100A4 MyoIIA = blocks human S100A4 binding to myosin IIA peptide. P26447. S100A4/TAMRA-MyoIIA peptide fluorescence polarization. inhibition, % at 10.7 µM. 360,000 compounds, 0.14% hits. AID 652163;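 active means mean inhibition of at least 70% across replicates, with every replicate also reaching that level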
Target sequence (P26447 whole entry, looked up): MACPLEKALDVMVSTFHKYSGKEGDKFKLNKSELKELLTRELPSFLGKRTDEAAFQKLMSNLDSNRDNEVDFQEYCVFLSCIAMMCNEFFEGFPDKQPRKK
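Material: S100A4 monomer protein | Medium: HEPES pH 7.2 with CaCl2, KCl, NaCl, DTT, Triton | Reagent: Labelled myosin peptide probe, 5 nM | Doses: One dose per compound | Times: 5 min incubation before reading | Benchmarks: Neutral control DMSO, positive control TFP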
PKA-R2B activ = activates the human PKA-R2B holoenzyme complex; 340,000 compounds, 0.079% hits; activation, % at 11.4 µM; PKA-R2B holoenzyme dissociation, Cy5-IP20 fluorescence polarization; R2B truncated from residue 108, S112A mutant; 0% DMSO only, 100% 113 µM cGMP; AID 504700;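 active means activation above a cutoff set at the mean over all compounds plus 3 SD, cut at about 18% in these data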;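 further: higher means more holoenzyme dissociation and a rise in polarization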
SIRT5 block = blocks human SIRT5 desuccinylation of peptide. Q9NXA8. Purified SirT5, succinyl-peptide AMC, trypsin-coupled fluorescence. inhibition, % at 15 µM. 330,000 compounds, 1.1% hits. AID 652115; in the data active means inhibition above about 15%
Target sequence (Q9NXA8 whole entry, looked up): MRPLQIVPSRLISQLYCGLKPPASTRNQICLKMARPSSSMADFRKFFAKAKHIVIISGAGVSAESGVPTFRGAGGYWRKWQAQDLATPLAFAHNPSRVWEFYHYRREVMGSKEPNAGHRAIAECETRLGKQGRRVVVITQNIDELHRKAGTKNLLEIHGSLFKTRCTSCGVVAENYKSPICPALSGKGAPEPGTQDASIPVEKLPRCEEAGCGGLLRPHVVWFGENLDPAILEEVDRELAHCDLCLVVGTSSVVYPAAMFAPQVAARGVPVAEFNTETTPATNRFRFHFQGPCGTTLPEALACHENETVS
CRFR2-BP antag = antagonists of CRF-binding protein/CRF-R2 receptor complex. HEK293 CRF-R2/CRF-BP, CRF-induced calcium fluorescence. AID 588475. 350,000 compounds, 0.59% hits. inhibition, % at 11.8 µM;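 active means inhibition of the ligand-induced calcium signal above about 50% at the single tested concentration, limit read from the data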
* = called active by the depositor.

For CN(C)C1C(=O)C(C(N)=O)=C(O)C2(O)C(=O)C3=C(O)c4c(O)cccc4C(C)(O)C3CC12 (centres undefined) the results were PKA-R1A activ 3, PKA-R2B activ 7 and CRFR2-BP antag 19.
O=C(Cc1ccccc1)N1CCCCN2[C@H](CO)[C@H](c3ccc(C#Cc4ccccc4)cc3)[C@@H]2C1 was read as S100A4 MyoIIA -1 and SIRT5 block -3.
Screening Cn1cc(C(=O)c2ccccc2)c2ccccc21 returned PKA-R1A activ -14, S100A4 MyoIIA -5, PKA-R2B activ 0, SIRT5 block 2 and CRFR2-BP antag 53*.
COc1ccc(CN2C(=O)NC(=O)/C(=C/c3ccoc3)C2=O)cc1 was read as PKA-R1A activ -3, S100A4 MyoIIA -12, PKA-R2B activ -14, SIRT5 block 21* and CRFR2-BP antag 51*.
For CCC1(c2ccccc2)C(=O)N(C)C(=O)N(C)C1=O the results were PKA-R1A activ -2, PKA-R2B activ 8 and CRFR2-BP antag 9.
COC(=O)[C@]1(C)C[C@H]1[C@H](NP(=O)(c1ccccc1)c1ccccc1)c1ccccc1 was read as PKA-R1A activ 10, S100A4 MyoIIA 84*, PKA-R2B activ 8 and CRFR2-BP antag 1.
`CN(C)P(=NC(=S)c1cccn1C)(N(C)C)N(C)C` gave PKA-R1A activ -6, PKA-R2B activ -6 and CRFR2-BP antag -5.
`COc1cccc(N2C(=O)NC(=O)/C(=C/c3ccc4c5c(cccc35)CC4)C2=O)c1` gave S100A4 MyoIIA -19 and SIRT5 block 37*.
Screening Cc1ccc(OCCSC2=NN2c2cc(C)nc(N)n2)cc1 returned PKA-R1A activ -2, S100A4 MyoIIA -2, PKA-R2B activ -5, SIRT5 block 21* and CRFR2-BP antag -1.
For C[n+]1c(-c2ccccc2)c2cc(N)ccc2c2ccc(N)cc21 the results were PKA-R1A activ -5, S100A4 MyoIIA 126*, PKA-R2B activ 5, SIRT5 block 3 and CRFR2-BP antag -26.
For Oc1cc(Cl)c(Cl)c(Cl)c1Cl the results were PKA-R1A activ -6, S100A4 MyoIIA 1, PKA-R2B activ -2, SIRT5 block -6 and CRFR2-BP antag 30.
`COC(=O)[C@@H]1[C@@H](CO)[C@@H]2Cn3c(ccc(-c4ccncc4)c3=O)[C@H]1N2CCc1ccccc1` gave S100A4 MyoIIA 5 and SIRT5 block 4.
CCOC(=O)[C@]12Cc3cc4ccccc4cc3[C@H]1N(Cc1ccccc1)C(=O)c1ccccc12 was read as S100A4 MyoIIA -17 and SIRT5 block 27*.
Screening Cc1ccc(OC(=O)N(C)C[C@@H]2OCc3ccccc3-c3c(n(C)c4ccccc34)C(=O)N([C@H](C)CO)C[C@@H]2C)cc1 returned S100A4 MyoIIA 0 and SIRT5 block 3.
O=C1NC(=O)N(Cc2ccc(F)cc2)C(=O)/C1=C\C=C\c1ccco1 was read as PKA-R1A activ -3, S100A4 MyoIIA -3, PKA-R2B activ -2, SIRT5 block -1 and CRFR2-BP antag -59.
For NC(Cc1ccc(O)cc1)C(=O)NN=Cc1ccc(N(CCCl)CCCl)cc1 (centres undefined) the results were PKA-R1A activ -7, S100A4 MyoIIA -5, PKA-R2B activ -7, SIRT5 block 2 and CRFR2-BP antag 60*.
`CC(C)CNP(=S)(c1ccccc1)C(C)(C)C` (centres undefined) gave PKA-R1A activ -13, S100A4 MyoIIA 6, PKA-R2B activ -1, SIRT5 block -1 and CRFR2-BP antag 66*.
O=C(O)[C@@H]1[C@@H](CO)[C@@H]2Cn3c(ccc(-c4ccncc4)c3=O)[C@H]1N2C(=O)C1CCCCC1 was read as S100A4 MyoIIA 10 and SIRT5 block -69.
`Cc1ccc(OC(=O)N(C)C[C@@H]2OCc3cnnn3CCCC(=O)N([C@@H](C)CO)C[C@@H]2C)cc1` gave PKA-R1A activ 9, S100A4 MyoIIA 3, PKA-R2B activ 5, SIRT5 block -1 and CRFR2-BP antag 60*.
`CCC1(CC)C(=O)N(Cc2ccccc2)C(=O)N(Cc2ccccc2)C1=O` gave PKA-R1A activ -12, S100A4 MyoIIA 1, PKA-R2B activ -10 and CRFR2-BP antag 87*.
`O=C(NCC1=C(c2ccc3ccccc3c2)C[C@@H]2CC[C@H]1N2Cc1ccco1)c1ccc([N+](=O)[O-])cc1` gave PKA-R1A activ -18, S100A4 MyoIIA -5, PKA-R2B activ 2, SIRT5 block -2 and CRFR2-BP antag -11.
For CCCCC(=O)N/N=C/c1c(O)n(Cc2ccco2)c(=O)[nH]c1=O the results were PKA-R1A activ 1, PKA-R2B activ 0 and CRFR2-BP antag 4.
CC=Cc1ccc2n(c1=O)C[C@H]1[C@H](CO)[C@@H](C(=O)OC)[C@@H]2N1S(=O)(=O)c1cccc(C)c1 (mixture of isomers) was read as S100A4 MyoIIA 5 and SIRT5 block -5.
For CCN1C[C@]2(CO)CC[C@H](OC)[C@@]34C2[C@H](OC)[C@@](O)(C13)[C@@]1(O)C[C@H](OC)[C@H]2C[C@@H]4[C@@H]1[C@H]2OC the results were PKA-R1A activ 6, S100A4 MyoIIA -1, PKA-R2B activ -7, SIRT5 block 24* and CRFR2-BP antag 28.
For O=C(Cc1ccccn1)N1CCCCN2[C@@H](CO)[C@@H](c3ccc(-c4ccccc4F)cc3)[C@@H]2C1 the results were S100A4 MyoIIA 32 and SIRT5 block -5.
For Cc1c(NS(=O)(=O)c2ccccc2)ccc([N+](=O)[O-])c1Cl the results were PKA-R1A activ 5, S100A4 MyoIIA -7, PKA-R2B activ 0, SIRT5 block 1 and CRFR2-BP antag 54*.
CSCCC(c1nnnn1-c1ccc2c(c1)OCCO2)N1CCC(n2c(=O)[nH]c3ccccc32)CC1 (centres undefined) was read as S100A4 MyoIIA -7 and SIRT5 block 19*.
For COC(=O)[C@H]1[C@H](CO)[C@H]2Cn3c(ccc(C4=CCCCC4)c3=O)[C@@H]1N2Cc1ccccn1 the results were S100A4 MyoIIA 9 and SIRT5 block -14.
`CCSC1=NN1c1cc(C)nc(N)n1` gave PKA-R1A activ 9, S100A4 MyoIIA -5, PKA-R2B activ -10, SIRT5 block 1 and CRFR2-BP antag 0.
C=C(C)[C@@]12OC3(c4ccccc4)O[C@@H]1C1[C@@H]4O[C@]4(CO)[C@@H](O)[C@]4(O)C(=O)C(C)=C[C@H]4[C@@]1(O3)[C@H](C)[C@H]2OC(=O)/C=C/C=C/c1ccccc1 (some centres undefined) was read as PKA-R1A activ 0, PKA-R2B activ -2 and CRFR2-BP antag 111*.
CN(C)[C@@H]1C(=O)C(C(N)=O)=C(O)[C@@]2(O)C(=O)C3=C(O)c4c(O)cccc4[C@@](C)(O)C3[C@H](O)C12 (some centres undefined) was read as PKA-R1A activ -6, S100A4 MyoIIA 3, PKA-R2B activ -1, SIRT5 block 36* and CRFR2-BP antag -12.
